Data as given in ChEMBL document CHEMBL1143739, “SAR study of bicyclo[4.1.0]heptanes as melanin-concentrating hormone receptor R1 antagonists: taming hERG” (Bioorg Med Chem, 2007).
Active and inactive are the calls of the source. The rule behind the calls is not given here.

Assays:
hERG (KCNH2) [1] = target: T1, hERG (KCNH2) (Homo sapiens, UniProt Q12809); test: Inhibition of hERG expressed in CHO cells at 5 ug/mL by rubidium efflux assay; assay type: toxicity, cell-based; conditions: CHO cells that express hERG
T1 sequence (Q12809 whole entry): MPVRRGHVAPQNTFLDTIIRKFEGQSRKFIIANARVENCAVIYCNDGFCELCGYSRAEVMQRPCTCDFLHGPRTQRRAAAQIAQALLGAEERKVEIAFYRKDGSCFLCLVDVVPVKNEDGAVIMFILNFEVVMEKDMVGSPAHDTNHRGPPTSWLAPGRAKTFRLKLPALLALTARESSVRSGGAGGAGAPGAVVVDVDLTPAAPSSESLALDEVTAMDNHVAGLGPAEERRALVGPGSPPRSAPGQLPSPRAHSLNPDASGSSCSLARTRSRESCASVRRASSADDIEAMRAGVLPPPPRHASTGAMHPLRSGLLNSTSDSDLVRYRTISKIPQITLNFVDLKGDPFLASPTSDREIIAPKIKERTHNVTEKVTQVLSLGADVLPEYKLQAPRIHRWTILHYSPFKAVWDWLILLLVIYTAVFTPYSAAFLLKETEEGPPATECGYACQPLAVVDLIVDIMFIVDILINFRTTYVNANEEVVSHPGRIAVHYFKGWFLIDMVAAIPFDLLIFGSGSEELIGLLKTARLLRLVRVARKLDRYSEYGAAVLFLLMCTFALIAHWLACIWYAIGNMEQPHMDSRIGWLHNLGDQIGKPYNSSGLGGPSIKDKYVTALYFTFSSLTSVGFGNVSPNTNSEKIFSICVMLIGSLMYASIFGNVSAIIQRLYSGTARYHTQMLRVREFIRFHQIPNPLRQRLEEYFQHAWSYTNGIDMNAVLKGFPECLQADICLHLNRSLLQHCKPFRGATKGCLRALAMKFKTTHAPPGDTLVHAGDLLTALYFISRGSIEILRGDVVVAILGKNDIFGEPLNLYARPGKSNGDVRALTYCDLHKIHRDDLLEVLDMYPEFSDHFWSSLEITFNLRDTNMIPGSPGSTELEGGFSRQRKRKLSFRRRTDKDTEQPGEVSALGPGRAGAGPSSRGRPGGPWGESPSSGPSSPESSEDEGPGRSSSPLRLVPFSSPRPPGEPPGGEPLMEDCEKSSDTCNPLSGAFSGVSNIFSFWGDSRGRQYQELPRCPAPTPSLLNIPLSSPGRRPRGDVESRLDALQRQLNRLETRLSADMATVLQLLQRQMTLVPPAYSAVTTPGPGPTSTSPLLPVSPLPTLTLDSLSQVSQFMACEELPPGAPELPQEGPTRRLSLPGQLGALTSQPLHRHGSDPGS
Method in brief: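 hERG-CHO cells plated 24 h, then loaded 3 h in HEPES-buffered saline with 5.4 mM RbCl. Compound added and equilibrated 30 min at 37 °C. Cells washed three times in Rb-free saline (5.4 mM KCl), then depolarized 5 min with 45.4 mM KCl.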

[2] = target: Melanin-concentrating hormone receptor 1 (Mus musculus) (UniProt Q8JZL2); test: Ex vivo displacement of [125I]S36057 binding from mouse brain MCHR1 at 30 mg/kg, po after 24 hrs; assay type: functional, organism-based; parameters: dose 30 mg/kg
Sequence of Melanin-concentrating hormone receptor 1 (Mus musculus) (Q8JZL2 whole entry): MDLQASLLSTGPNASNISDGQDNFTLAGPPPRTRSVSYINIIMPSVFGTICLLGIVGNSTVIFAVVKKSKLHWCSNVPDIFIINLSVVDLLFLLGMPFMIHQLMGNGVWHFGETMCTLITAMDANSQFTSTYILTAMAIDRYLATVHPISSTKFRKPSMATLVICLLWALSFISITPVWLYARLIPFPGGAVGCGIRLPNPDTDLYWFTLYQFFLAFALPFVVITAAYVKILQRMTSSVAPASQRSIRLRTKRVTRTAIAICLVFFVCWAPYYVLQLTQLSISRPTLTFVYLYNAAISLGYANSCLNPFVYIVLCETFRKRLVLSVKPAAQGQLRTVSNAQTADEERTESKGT

[3] = target: Melanin-concentrating hormone receptor 1 (Mus musculus) (UniProt Q8JZL2); test: Ex vivo displacement of [125I]S36057 binding from mouse brain MCHR1 at 30 mg/kg, po after 6 hrs; assay type: functional, organism-based; parameters: dose 30 mg/kg
[4] = target: Melanin-concentrating hormone receptor 1 (Homo sapiens, UniProt Q99705); test: Displacement of [125I]MCH from MCHR1 expressed in CHO cells; assay type: cell-based
Sequence of Melanin-concentrating hormone receptor 1 (Q99705 whole entry): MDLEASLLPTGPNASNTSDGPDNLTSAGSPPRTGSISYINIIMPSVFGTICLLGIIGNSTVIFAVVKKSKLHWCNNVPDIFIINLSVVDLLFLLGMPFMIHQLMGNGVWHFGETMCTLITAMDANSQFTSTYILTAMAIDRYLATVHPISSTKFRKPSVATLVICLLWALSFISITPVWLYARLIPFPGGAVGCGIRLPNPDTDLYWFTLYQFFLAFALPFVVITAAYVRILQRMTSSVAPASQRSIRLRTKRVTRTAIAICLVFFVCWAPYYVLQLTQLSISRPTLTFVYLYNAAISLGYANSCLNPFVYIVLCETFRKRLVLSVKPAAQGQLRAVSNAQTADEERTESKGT
Method in brief: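 Human MCH R1, CHO cell membranes (0.1 mg/mL) on SPA beads (1 mg/mL). Buffer: 25 mM HEPES, 10 mM MgCl2, 5 mM MnCl2, 0.1% BSA, pH 7.4. Incubation 2–4 h at room temperature, scintillation count. Ki by non-linear regression; mean ± range of two determinations, each in quadruplicate.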

hERG (KCNH2) [5] = target: T1, hERG (KCNH2); test: Inhibition of hERG expressed in CHO cells at […] by rubidium efflux assay; assay type: toxicity, cell-based; conditions: CHO cells that express hERG

`NCc1ncc(C2=CCC(N(CCN3CCCC3)C(=O)Nc3ccc(F)c(Cl)c3)CC2)s1` (stereo not given) was tested, and the inhibition at 5 ug/mL (hERG (KCNH2) [1]) was 10%, the Activity [2] was 75% and the Activity [3] was 88%. The Ki [4] was 13 nM.
In the case of `CC(C)N(CCN(C(=O)Nc1cc(Cl)nc(Cl)c1)[C@@H]1CC[C@]2(c3cccc(C#N)c3)CC2C1)[C@@H](C)CO` (stereo not given in full), the inhibition at 5 ug/mL (hERG (KCNH2) [1]) is reported as 60%, the Activity [2] is reported as 81% and the Activity [3] is reported as 99%. For the same compound, the Ki [4] was 1.6 nM.
In the case of `CC(=O)c1ccc(C2=CCC(N(CCN3CCCC3)C(=O)Nc3ccc(F)c(Cl)c3)CC2)s1` (stereo not given), the inhibition at 5 ug/mL (hERG (KCNH2) [1]) is reported as 43%, the Activity [2] is reported as 3% and the Activity [3] is reported as 59%. It also gave a Ki [4] of 31 nM.
For `CS(=O)(=O)N1CCC(CN(C(=O)Nc2ccc(F)c(Cl)c2)[C@@H]2CC[C@]3(c4cccc(CN)c4)CC3C2)CC1` (stereo not given in full), the inhibition at 5 ug/mL (hERG (KCNH2) [1]) was 14%, the Activity [3] was 0% and the Ki [4] was 9.9 nM. For the same compound, the inhibition at […] (hERG (KCNH2) [5]) was 8%.
In the case of `N#Cc1cccc([C@]23CC[C@@H](N(CCN4CCC[C@H]4CO)C(=O)Nc4ccc(F)c(Cl)c4)CC2C3)c1` (stereo not given in full), the inhibition at 5 ug/mL (hERG (KCNH2) [1]) is reported as 75%, the Activity [2] is reported as “inactive” and the Activity [3] is reported as 78%.
`CS(=O)(=O)N1CCC(CN(C(=O)Nc2cc(Cl)nc(Cl)c2)[C@@H]2CC[C@]3(c4cccc(CN5CC[C@H](O)C5)c4)CC3C2)CC1` (stereo not given in full) showed an inhibition at 5 ug/mL (hERG (KCNH2) [1]) of 0%, an Activity [3] of 1% and a Ki [4] of 8.9 nM. For the same compound, the inhibition at […] (hERG (KCNH2) [5]) was -7%.
`CC(C)N(CCF)CCN(C(=O)Nc1ccc(F)c(Cl)c1)[C@@H]1CC[C@]2(c3cccc(C#N)c3)CC2C1` (stereo not given in full) was tested, and the inhibition at 5 ug/mL (hERG (KCNH2) [1]) was 50%, the Activity [2] was 66% and the Activity [3] was 81%. The Ki [4] was 12 nM.
In the case of `CN(C)Cc1cccc([C@]23CC[C@@H](N(CC4CCN(S(C)(=O)=O)CC4)C(=O)Nc4ccc(F)c(Cl)c4)CC2C3)c1` (stereo not given in full), the inhibition at 5 ug/mL (hERG (KCNH2) [1]) is reported as 8%, the Activity [3] is reported as 26% and the Ki [4] is reported as 15 nM. It also gave an inhibition at […] (hERG (KCNH2) [5]) of 7%.
For `N#Cc1cccc([C@]23CC[C@@H](N(CCN4CC[C@@H](O)C4)C(=O)Nc4ccc(F)c(Cl)c4)CC2C3)c1` (stereo not given in full), the inhibition at 5 ug/mL (hERG (KCNH2) [1]) was 80%, the Activity [2] was “inactive” and the Activity [3] was 49%.
In the case of `CC(C)N(CCN(C(=O)Nc1ccc(F)c(Cl)c1)[C@@H]1CC[C@]2(c3cccc(CNS(C)(=O)=O)c3)CC2C1)C(C)C` (stereo not given in full), the inhibition at 5 ug/mL (hERG (KCNH2) [1]) is reported as 46%, the Ki [4] is reported as 18 nM and the inhibition at […] (hERG (KCNH2) [5]) is reported as 17%.
Work on `CC(C)N(CCN(C(=O)Nc1ccc(F)c(Cl)c1)[C@@H]1CC[C@]2(c3cccc(C#N)c3)CC2C1)[C@@H](C)CO` (stereo not given in full) yielded an inhibition at 5 ug/mL (hERG (KCNH2) [1]) of 82%, an Activity [2] of 35% and an Activity [3] of 75%. The Ki [4] was 5.2 nM.
Compound `N#Cc1cccc([C@]23CC[C@@H](N(CCNCCF)C(=O)Nc4cc(Cl)nc(Cl)c4)CC2C3)c1` (stereo not given in full) has an inhibition at 5 ug/mL (hERG (KCNH2) [1]) of 84%, an Activity [2] of 32% and an Activity [3] of 89%. For the same compound, the Ki [4] was 4.4 nM.
Work on `CS(=O)(=O)N1CCCC(CN(C(=O)Nc2ccc(F)c(Cl)c2)[C@@H]2CC[C@]3(c4cccc(C#N)c4)CC3C2)C1` (stereo not given in full) yielded an inhibition at 5 ug/mL (hERG (KCNH2) [1]) of 9%, a Ki [4] of 211 nM and an inhibition at […] (hERG (KCNH2) [5]) of 3%.
`N#Cc1ccc(C2=CCC(N(CCN3CCCC3)C(=O)Nc3ccc(F)c(Cl)c3)CC2)s1` (stereo not given) gave an inhibition at 5 ug/mL (hERG (KCNH2) [1]) of 74%, an Activity [2] of 97% and an Activity [3] of 84%. The Ki [4] was 4.2 nM.
Compound `CS(=O)(=O)N1CCC(CN(C(=O)Nc2ccc(F)c(C(F)(F)F)c2)[C@@H]2CC[C@]3(c4cccc(C#N)c4)CC3C2)CC1` (stereo not given in full) has an inhibition at 5 ug/mL (hERG (KCNH2) [1]) of -1%, a Ki [4] of 26 nM and an inhibition at […] (hERG (KCNH2) [5]) of -1%.
